Measurements published in ChEMBL document CHEMBL1141647, “Novel ofloxacin derivatives: synthesis, antimycobacterial and toxicological evaluation” (Bioorg Med Chem Lett, 2008).
Values after ≈ are worked out from the molar mass of the structure shown.

Tested on: not listed separately
Test: Selectivity index, Ratio of IC50 for human Vero cells to MIC99 for multidrug resistant Mycobacterium tuberculosis
Type: functional

Compound | Selectivity index
CC1COc2c(N3CCn4cc(C(=O)O)nc4C3)c(F)c([N+](=O)[O-])c3c(=O)c(C(=O)O)cn1c23 (stereo not given) | >1467

Tested on: Mycobacterium tuberculosis
Test: Antimycobacterial activity against multidrug resistant Mycobacterium tuberculosis by agar dilution method
Type: functional
Method in brief: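 MIC99 was taken as the lowest concentration giving complete inhibition of bacterial growth.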

Compound | MIC99
CC1COc2c(N3CCn4cc(C(=O)O)nc4C3)c(F)cc3c(=O)c(C(=O)O)cn1c23 (stereo not given) | 0.44 µM (≈ 0.188 µg/mL)
COc1cc2c(cc1OC)CN(c1c(F)cc3c(=O)c(C(=O)O)cn4c3c1OCC4C)CC2 (stereo not given) | 3.43 µM (≈ 1.56 µg/mL)
CC1COc2c(N3CCN(C(c4ccccc4)c4ccc(Cl)cc4)CC3)c(F)c([N+](=O)[O-])c3c(=O)c(C(=O)O)cn1c23 (stereo not given) | 2.63 µM (≈ 1.56 µg/mL)
CC1CN(c2c(F)c([N+](=O)[O-])c3c(=O)c(C(=O)O)cn4c3c2OCC4C)CC(C)O1 (stereo not given) | 3.7 µM (≈ 1.56 µg/mL)
CC1COc2c(N3CCN(Cc4ccc5c(c4)OCO5)CC3)c(F)c([N+](=O)[O-])c3c(=O)c(C(=O)O)cn1c23 (stereo not given) | 5.95 µM (≈ 3.13 µg/mL)
CC1COc2c(N3CCc4ccccc4C3C(=O)NC(C)(C)C)c(F)c([N+](=O)[O-])c3c(=O)c(C(=O)O)cn1c23 (stereo not given) | 1.45 µM (≈ 0.781 µg/mL)
CC1COc2c(N3CCN(C(=O)C4COc5ccccc5O4)CC3)c(F)c([N+](=O)[O-])c3c(=O)c(C(=O)O)cn1c23 (stereo not given) | 1.41 µM (≈ 0.782 µg/mL)
CC1COc2c(N3CCC4(CC3)OCCO4)c(F)c(N)c3c(=O)c(C(=O)O)cn1c23 (stereo not given) | 3.72 µM (≈ 1.56 µg/mL)
CC1COc2c(N3CCC(n4c(=O)[nH]c5cc(Cl)ccc54)CC3)c(F)cc3c(=O)c(C(=O)O)cn1c23 (stereo not given) | 0.76 µM (≈ 0.39 µg/mL)
CC1COc2c(N3CCN(C)C(c4ccccc4)C3)c(F)c([N+](=O)[O-])c3c(=O)c(C(=O)O)cn1c23 (stereo not given) | 3.23 µM (≈ 1.56 µg/mL)
CC1COc2c(N3CCc4ccccc4C3C(=O)NC(C)(C)C)c(F)cc3c(=O)c(C(=O)O)cn1c23 (stereo not given) | 3.16 µM (≈ 1.56 µg/mL)
CC1COc2c(N3CCSCC3)c(F)cc3c(=O)c(C(=O)O)cn1c23 (stereo not given) | 8.59 µM (≈ 3.13 µg/mL)
COc1cc2c(cc1OC)CN(c1c(F)c([N+](=O)[O-])c3c(=O)c(C(=O)O)cn4c3c1OCC4C)CC2 (stereo not given) | 3.12 µM (≈ 1.56 µg/mL)
CC1COc2c(N3CCn4cc(C(=O)O)nc4C3)c(F)c(N)c3c(=O)c(C(=O)O)cn1c23 (stereo not given) | 1.76 µM (≈ 0.78 µg/mL)
CC1COc2c(N3CCSCC3)c(F)c([N+](=O)[O-])c3c(=O)c(C(=O)O)cn1c23 (stereo not given) | 1.91 µM (≈ 0.782 µg/mL)
CC1COc2c(N3CCn4cc(C(=O)O)nc4C3)c(F)c([N+](=O)[O-])c3c(=O)c(C(=O)O)cn1c23 (stereo not given) | 0.09 µM (≈ 0.0426 µg/mL)
CC1COc2c(N3CCC(n4c(=O)[nH]c5cc(Cl)ccc54)CC3)c(F)c([N+](=O)[O-])c3c(=O)c(C(=O)O)cn1c23 (stereo not given) | 0.34 µM (≈ 0.19 µg/mL)
CC1COc2c(N3CCC(O)(c4ccc(Cl)cc4)CC3)c(F)c([N+](=O)[O-])c3c(=O)c(C(=O)O)cn1c23 (stereo not given) | 3.01 µM (≈ 1.56 µg/mL)
CC1COc2c(N3CCN(C(=O)c4ccco4)CC3)c(F)c([N+](=O)[O-])c3c(=O)c(C(=O)O)cn1c23 (stereo not given) | 1.6 µM (≈ 0.778 µg/mL)
CC1COc2c(N3CCC4(CC3)OCCO4)c(F)cc3c(=O)c(C(=O)O)cn1c23 (stereo not given) | 0.09 µM (≈ 0.0364 µg/mL)
CC1COc2c(N3CCC4(CC3)OCCO4)c(F)c([N+](=O)[O-])c3c(=O)c(C(=O)O)cn1c23 (stereo not given) | 0.09 µM (≈ 0.0404 µg/mL)
CC1CN(c2c(F)cc3c(=O)c(C(=O)O)cn4c3c2OCC4C)CC(C)O1 (stereo not given) | 8.3 µM (≈ 3.12 µg/mL)
NNC(=O)c1ccncc1 [ISONIAZID] | 45.6 µM (≈ 6.25 µg/mL)
CC1COc2c(N3CCN(C)CC3)c(F)cc3c(=O)c(C(=O)O)cn1c23 (stereo not given) [OFLOXACIN] | 34.6 µM (≈ 12.5 µg/mL)
